In assay [1] the test system is HT-1080. Briefly: Antiinvasive activity in human HT1080 cells assessed as number of cells migrated at 10 uM after 24 hrs by Boyden chamber invasion assay. The class given is functional. Conditions: in the assay text read “after 48 hrs” for “after 24 hrs”. The method, boiled down:
(§1)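 HT 1080 cells, harvested at 70–80% confluence, were seeded at 6×10⁴ cells per filter in serum-free DMEM with BSA. Transwell filters were coated with human placental type IV collagen. Chambers were incubated 48 h at 37 °C, with media renewed at 24 h. Lower-surface cells were fixed, Giemsa-stained and counted by light microscopy. Results are % of untreated control migration, mean ± s.d., n=3.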

Assay [2] relates to HT-1080. Briefly: Antiinvasive activity in human HT1080 cells assessed as number of cells migrated at 0.1 uM after 24 hrs by Boyden chamber invasion assay. In kind it is functional. The following applies: in the assay text read “after 48 hrs” for “after 24 hrs”. The method, boiled down: as §1
For assay [3], the system named is HT-1080. Nature of the assay: Antiinvasive activity in human HT1080 cells assessed as number of cells migrated at 1 uM after 48 hrs by Boyden chamber invasion assay.
Assay [4] concerns HT-1080. Nature of the assay: Antiinvasive activity in human HT1080 cells assessed as number of cells migrated at 10 uM after 48 hrs by Boyden chamber invasion assay.
The test system of assay [5] is HT-1080. Briefly: Antiinvasive activity in human HT1080 cells assessed as number of cells migrated at 0.1 uM after 48 hrs by Boyden chamber invasion assay.

In the case of `O=C(Oc1cccc(Cl)c1)c1cc2ccccc2oc1=O`, the Activity turned out to be 35.65% in the assay on HT-1080 [1] and 52.4% with HT-1080 [2]. The Cells migrated with HT-1080 [3] is reported as 45.5%.

On to `CC(=O)OCc1ccc2oc(=O)c(C(=O)Oc3cccc(Cl)c3)cc2c1`, for which the Activity is listed as 6.17% in the assay with HT-1080 [1] and 95.2% with HT-1080 [2]. Besides, the Cells migrated in the assay with HT-1080 [3] is recorded as 49.11%.

In the case of `O=C(Oc1cccc(Cl)c1)c1cc2cc(CCl)ccc2oc1=O`, the Activity with HT-1080 [1] amounted to 67%; in the assay with HT-1080 [2], 98.35%. In the assay with HT-1080 [3], the Cells migrated is listed as 79.76%.

In the case of `Cc1ccc2oc(=O)c(C(=O)Oc3cccc(Cl)c3)cc2c1`, the Activity is on record as 27.62% with HT-1080 [1] and 81.5% in the assay on HT-1080 [2]. In addition, in the assay with HT-1080 [3], the Cells migrated amounted to 52.49%.

Consider `CC(=O)NCc1ccc2oc(=O)c(C(=O)Oc3ccccc3)cc2c1`, for which the Cells migrated in the assay with HT-1080 [3] was 63.45%.

Turning to `CC(=O)OCc1ccc2oc(=O)c(C(=O)N(C)c3ccccc3Cl)cc2c1`, the Cells migrated in the assay on HT-1080 [3] was 62.78%.

Regarding `CC(=O)OCc1ccc2oc(=O)c(C(=O)N(C)c3cccc(Cl)c3)cc2c1`, the Cells migrated in the assay on HT-1080 [3] worked out at 82.56%.

For the compound `CCC(=O)OCc1ccc2oc(=O)c(C(=O)Oc3cccc(Br)c3)cc2c1`, the Activity amounted to 21.32% in the assay on HT-1080 [1] and 84.36% with HT-1080 [2]. Moreover, in the assay with HT-1080 [3], the Cells migrated is recorded as 40.23%.

Consider `CCCC(=O)OCc1ccc2oc(=O)c(C(=O)Oc3cccc(Br)c3)cc2c1`, for which the Activity with HT-1080 [4] was 24.67%; in the assay on HT-1080 [2] it was 88.55%. For the same compound, the Cells migrated with HT-1080 [3] turned out to be 50.47%.

With `CC(=O)OCc1ccc2oc(=O)c(C(=O)Sc3cccc(Cl)c3)cc2c1`, the Activity is given as 61.86% with HT-1080 [1] and 76.54% in the assay on HT-1080 [2]. Further, in the assay with HT-1080 [3], the Cells migrated is on record as 65.84%.

As for `CC(=O)OCc1ccc2oc(=O)c(C(=O)Sc3cccc(Br)c3)cc2c1`, the results for the Activity with HT-1080 [1] and in the assay on HT-1080 [2] were 67.84% and 79.58%, respectively. The Cells migrated in the assay with HT-1080 [3] is listed as 70.86%.

For the compound `CC(=O)OCc1ccc2oc(=O)c(C(=O)Nc3cccc(Cl)c3)cc2c1`, the Activity turned out to be 42.75% with HT-1080 [1] and 79.55% in the assay on HT-1080 [2]. Also, the Cells migrated in the assay with HT-1080 [3] is on record as 66.85%.

For the compound `O=C1NC(=O)C(c2ccc(-c3ccccc3)cc2)(N2CCN(c3ccc([N+](=O)[O-])cc3)CC2)C(=O)N1`, the Cells migrated in the assay on HT-1080 [3] is 41.6%.

On to `Cl.NCc1ccc2oc(=O)c(C(=O)Oc3cccc(F)c3)cc2c1`, for which the Cells migrated with HT-1080 [3] turned out to be 45.25%.

`CC(C)(C)C(=O)OCc1ccc2oc(=O)c(C(=O)Oc3cccc(Br)c3)cc2c1`: the Activity is 23.64% with HT-1080 [1] and 65.24% with HT-1080 [5]. Moreover, the Cells migrated in the assay on HT-1080 [3] is listed as 48.21%.

In the case of `O=C(Oc1ccccc1)c1cc2cc([N+](=O)[O-])ccc2oc1=O`, the Cells migrated in the assay with HT-1080 [3] amounted to 76.68%.

Take `O=C(Oc1cccc(F)c1)c1cc2cc([N+](=O)[O-])ccc2oc1=O`: the Cells migrated in the assay on HT-1080 [3] amounted to 53.56%.

For `O=C(Oc1cccc(Cl)c1)c1cc2cc([N+](=O)[O-])ccc2oc1=O`, in the assay with HT-1080 [3], the Cells migrated is listed as 65.78%.

`CC(=O)NCc1ccc2oc(=O)c(C(=O)Oc3cccc(Br)c3)cc2c1`: the Activity in the assay on HT-1080 [1] was determined as 27.14%; with HT-1080 [2] it was 34.38%. Besides, the Cells migrated with HT-1080 [3] worked out at 36.94%.

On to `CC(=O)NCc1ccc2oc(=O)c(C(=O)Oc3cccc(I)c3)cc2c1`, for which the Cells migrated with HT-1080 [3] is on record as 23.47%.

With `CC(=O)NCc1ccc2oc(=O)c(C(=O)Oc3cccc(Cl)c3)cc2c1`, in the assay with HT-1080 [3], the Cells migrated came to 36.58%.

Regarding `CC(=O)OCc1ccc2oc(=O)c(C(=O)Oc3cccc(Br)c3)cc2c1`, the Activity in the assay with HT-1080 [1] was determined as 11.77%; with HT-1080 [2], 39.47%. Moreover, the Cells migrated in the assay on HT-1080 [3] came to 21.81%.

On to `CC(C)CC(C(=O)N(C)C(Cc1ccccc1)C(=O)O)C(CSc1ccccc1)C(=O)NO` (configuration not stated), for which the Cells migrated in the assay on HT-1080 [3] amounted to 38.45%.

Regarding `CCCCC(=O)OCc1ccc2oc(=O)c(C(=O)Oc3cccc(Br)c3)cc2c1`, the values for the Activity with HT-1080 [1] and with HT-1080 [2] were 32.26% and 92.36%, respectively. For the same compound, the Cells migrated in the assay on HT-1080 [3] is listed as 63.25%.

With `CCCCCCC(=O)OCc1ccc2oc(=O)c(C(=O)Oc3cccc(Br)c3)cc2c1`, the Activity in the assay with HT-1080 [1] is 35.96%; with HT-1080 [2], 89.36%. In addition, in the assay with HT-1080 [3], the Cells migrated turned out to be 55.56%.

Turning to `Cl.NCc1ccc2oc(=O)c(C(=O)Oc3cccc(Br)c3)cc2c1`, the Activity in the assay with HT-1080 [1] was 63.58%; in the assay on HT-1080 [2], 88.26%. Moreover, the Cells migrated in the assay with HT-1080 [3] was found to be 79.25%.

Turning to `O=C(Oc1cccc(Br)c1)c1cc2cc([N+](=O)[O-])ccc2oc1=O`, the Cells migrated with HT-1080 [3] was 35.22%.

Take `Cl.NCc1ccc2oc(=O)c(C(=O)Oc3ccccc3)cc2c1`: the Cells migrated in the assay with HT-1080 [3] turned out to be 85.53%.

For the compound `CC(=O)NCc1ccc2oc(=O)c(C(=O)Oc3cccc(F)c3)cc2c1`, the Cells migrated with HT-1080 [3] is recorded as 65.58%.

`CC(=O)OCc1ccc2oc(=O)c(C(=O)N(C)c3ccc(Cl)cc3)cc2c1`: in the assay on HT-1080 [3], the Cells migrated stood at 98.56%.

Take `Cl.NCc1ccc2oc(=O)c(C(=O)Oc3cccc(Cl)c3)cc2c1`: the Cells migrated in the assay on HT-1080 [3] was 86.56%.

On to `Cl.NCc1ccc2oc(=O)c(C(=O)Oc3cccc(I)c3)cc2c1`, for which the Cells migrated with HT-1080 [3] turned out to be 25.34%.

In the case of `CC(=O)OCc1ccc2oc(=O)c(C(=O)Sc3ccccc3)cc2c1`, the Activity in the assay with HT-1080 [1] worked out at 73.84%; in the assay with HT-1080 [2], 89.45%. The Cells migrated with HT-1080 [3] amounted to 83.45%.

Turning to `O=C(Oc1cccc(I)c1)c1cc2cc([N+](=O)[O-])ccc2oc1=O`, in the assay on HT-1080 [3], the Cells migrated worked out at 63.58%.

As for `CC(C)C(=O)OCc1ccc2oc(=O)c(C(=O)Oc3cccc(Br)c3)cc2c1`, the Activity was 21.07% with HT-1080 [1] and 54.36% in the assay on HT-1080 [2]. Besides, the Cells migrated with HT-1080 [3] amounted to 37.8%.

In the case of `CCCCCC(=O)OCc1ccc2oc(=O)c(C(=O)Oc3cccc(Br)c3)cc2c1`, the Activity is 33.94% in the assay with HT-1080 [1] and 94.25% in the assay with HT-1080 [2]. Also, the Cells migrated with HT-1080 [3] was 59.32%.

The values above are taken from ChEMBL document CHEMBL1154461, “6-Substituted 2-oxo-2H-1-benzopyran-3-carboxylic acid derivatives in a new approach of the treatment of cancer cell invasion and metastasis” (2008).
